# Data taken from paper PMC5812400 (ESMO Open, 2018).
# Entries after “also recorded” stand apart in the source; their conditions may differ.
# System: adult patients with advanced non-haematological malignancies
# Experiment: Safety and tolerability
# Type: in vivo, human
# Method in brief: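 Patients on milled oral capsules, fasted, in 28-day cycles. AEs and SAEs recorded from first dose through 30 days after last dose. Graded by NCI CTCAE v4.03 and coded to MedDRA v19.0. Relatedness to study drug judged by investigator.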
structure (smiles),measurement,setting,value
"CC(C)n1nc(-c2ccc3oc(N)nc3c2)c2c(N)ncnc21 [TAK-228, Sapanisertib]",Drug-related AE: Dry mouth,QW 20 mg (n=7),0 n (%)
same,Drug-related AE: Fatigue,QW 20 mg (n=7),3 (43) n (%)
same,Drug-related AE: Hyperglycaemia,QW 20 mg (n=7),0 n (%)
same,Drug-related AE: Nausea,QW 20 mg (n=7),4 (57) n (%)
same,Drug-related AE: Pruritus,QW 20 mg (n=7),0 n (%)
same,Drug-related AE: Rash (maculopapular),QW 20 mg (n=7),0 n (%)
same,Drug-related AE: Stomatitis,QW 20 mg (n=7),0 n (%)
same,Drug-related AE: Vomiting,QW 20 mg (n=7),2 (29) n (%)
same,Drug-related SAE,QW 20 mg (n=7),0 n (%)
same,Drug-related grade ≥3 AE,QW 20 mg (n=7),2 (29) n (%)
same,Grade ≥3 AE,QW 20 mg (n=7),5 (71) n (%)
same,Grade ≥3 AE: Abdominal pain,QW 20 mg (n=7),1 (14) n (%)
same,Grade ≥3 AE: Anaemia,QW 20 mg (n=7),1 (14) n (%)
same,Grade ≥3 AE: Diarrhoea,QW 20 mg (n=7),1 (14) n (%)
same,Grade ≥3 AE: Hypercalcaemia,QW 20 mg (n=7),0 n (%)
same,Grade ≥3 AE: Hyperglycaemia,QW 20 mg (n=7),0 n (%)
same,Grade ≥3 AE: Hypophosphataemia,QW 20 mg (n=7),0 n (%)
same,Grade ≥3 AE: Hypotension,QW 20 mg (n=7),2 (29) n (%)
same,Grade ≥3 AE: Nausea,QW 20 mg (n=7),1 (14) n (%)
same,Grade ≥3 AE: Vomiting,QW 20 mg (n=7),1 (14) n (%)
same,On-study deaths,QW 20 mg (n=7),0 n (%)
same,SAE,QW 20 mg (n=7),4 (57) n (%)
same,AE resulting in TAK-228 discontinuation,QW 30 mg (n=13),3 (23) n (%)
same,Drug-related AE,QW 30 mg (n=13),11 (85) n (%)
same,Drug-related AE: Asthaenia,QW 30 mg (n=13),0 n (%)
same,Drug-related AE: Decreased appetite,QW 30 mg (n=13),2 (15) n (%)
same,Drug-related AE: Dehydration,QW 30 mg (n=13),0 n (%)
same,Drug-related AE: Diarrhoea,QW 30 mg (n=13),2 (15) n (%)
same,Drug-related AE: Dry mouth,QW 30 mg (n=13),1 (8) n (%)
same,Drug-related AE: Fatigue,QW 30 mg (n=13),6 (46) n (%)
same,Drug-related AE: Hyperglycaemia,QW 30 mg (n=13),3 (23) n (%)
same,Drug-related AE: Nausea,QW 30 mg (n=13),5 (39) n (%)
same,Drug-related AE: Pruritus,QW 30 mg (n=13),1 (8) n (%)
same,Drug-related AE: Rash (maculopapular),QW 30 mg (n=13),2 (15) n (%)
same,Drug-related AE: Stomatitis,QW 30 mg (n=13),2 (15) n (%)
same,Drug-related AE: Vomiting,QW 30 mg (n=13),7 (54) n (%)
same,Drug-related SAE,QW 30 mg (n=13),2 (15) n (%)
same,Drug-related grade ≥3 AE,QW 30 mg (n=13),4 (31) n (%)
same,Grade ≥3 AE,QW 30 mg (n=13),7 (54) n (%)
same,Grade ≥3 AE: Abdominal pain,QW 30 mg (n=13),1 (8) n (%)
same,Grade ≥3 AE: Anaemia,QW 30 mg (n=13),1 (8) n (%)
same,Grade ≥3 AE: Hypercalcaemia,QW 30 mg (n=13),2 (15) n (%)
same,Grade ≥3 AE: Hyperglycaemia,QW 30 mg (n=13),3 (23) n (%)
same,Grade ≥3 AE: Hypophosphataemia,QW 30 mg (n=13),1 (8) n (%)
same,Grade ≥3 AE: Hypotension,QW 30 mg (n=13),0 n (%)
same,Grade ≥3 AE: Nausea,QW 30 mg (n=13),1 (8) n (%)
same,Grade ≥3 AE: Vomiting,QW 30 mg (n=13),1 (8) n (%)
same,On-study deaths,QW 30 mg (n=13),1 (8) n (%)
same,SAE,QW 30 mg (n=13),6 (46) n (%)
same,AE resulting in TAK-228 discontinuation,QW Total (n=20),3 (15) n (%)
same,Drug-related AE,QW Total (n=20),16 (80) n (%)
same,Drug-related AE: Asthaenia,QW Total (n=20),1 (5) n (%)
same,Drug-related AE: Decreased appetite,QW Total (n=20),3 (15) n (%)
same,Drug-related AE: Dehydration,QW Total (n=20),1 (5) n (%)
same,Drug-related AE: Diarrhoea,QW Total (n=20),6 (30) n (%)
same,Drug-related AE: Dry mouth,QW Total (n=20),1 (5) n (%)
same,Drug-related AE: Fatigue,QW Total (n=20),9 (45) n (%)
same,Drug-related AE: Hyperglycaemia,QW Total (n=20),3 (15) n (%)
same,Drug-related AE: Nausea,QW Total (n=20),9 (45) n (%)
same,Drug-related AE: Pruritus,QW Total (n=20),1 (5) n (%)
same,Drug-related AE: Rash (maculopapular),QW Total (n=20),2 (10) n (%)
same,Drug-related AE: Stomatitis,QW Total (n=20),2 (10) n (%)
same,Drug-related AE: Vomiting,QW Total (n=20),9 (45) n (%)
same,Drug-related SAE,QW Total (n=20),2 (10) n (%)
same,Drug-related grade ≥3 AE,QW Total (n=20),6 (30) n (%)
same,Grade ≥3 AE,QW Total (n=20),12 (60) n (%)
same,Grade ≥3 AE: Abdominal pain,QW Total (n=20),2 (10) n (%)
same,Grade ≥3 AE: Anaemia,QW Total (n=20),2 (10) n (%)
same,Grade ≥3 AE: Diarrhoea,QW Total (n=20),1 (5) n (%)
same,Grade ≥3 AE: Hypercalcaemia,QW Total (n=20),2 (10) n (%)
same,Grade ≥3 AE: Hyperglycaemia,QW Total (n=20),3 (15) n (%)
same,Grade ≥3 AE: Hypophosphataemia,QW Total (n=20),1 (5) n (%)
same,Grade ≥3 AE: Hypotension,QW Total (n=20),2 (10) n (%)
same,Grade ≥3 AE: Nausea,QW Total (n=20),2 (10) n (%)
same,Grade ≥3 AE: Vomiting,QW Total (n=20),2 (10) n (%)
same,On-study deaths,QW Total (n=20),1 (5) n (%)
same,SAE,QW Total (n=20),10 (50) n (%)
same,"Asthaenic conditions, patients",QW arm,60%
same,Drug-related AE of any grade: diarrhoea,QW arm,30%
same,Drug-related AE of any grade: fatigue,QW arm,45%
same,Drug-related AE of any grade: nausea,QW arm,45%
same,Drug-related AE of any grade: vomiting,QW arm,45%
same,Grade ≥3 AE: Abdominal pain,QW arm,10%
same,Grade ≥3 AE: Anaemia,QW arm,10%
same,Grade ≥3 AE: Hypercalcaemia,QW arm,10%
same,Grade ≥3 AE: Hyperglycaemia,QW arm,15%
same,Grade ≥3 AE: Hypotension,QW arm,10%
same,Grade ≥3 AE: Nausea,QW arm,10%
same,Grade ≥3 AE: Vomiting,QW arm,10%
same,"SAEs, patients",QW arm,50%
same,Patients experiencing AEs,TAK-228 QD arm,100%
same,Patients with drug-related AEs,TAK-228 QD arm,94%
same,Patients experiencing AEs,TAK-228 QW arm,95%
same,Patients with drug-related AEs,TAK-228 QW arm,80%
same,"AEs of interest (hyperglycaemia, rash, renal insufficiency, mucosal inflammation and asthaenic conditions), patients",all treatment arms,≥ 10%
same,"Most commonly reported drug-related AEs (fatigue, diarrhoea and nausea), patients","treatment period, across all treatment arms",≥ 25%
same,On-study deaths and relatedness to study drugs,"whole study, all arms","Three on-study deaths occurred, all considered unrelated to study drugs; also recorded: Three deaths occurred during the study, one in each treatment arm; none were considered related to study drugs"
